STEP inh – inhibitors of human striatal-enriched phosphatase STEP; recombinant STEP, OMFP fluorogenic substrate, fluorescence; inhibition, % at 20 µM; 360,000 compounds, 0.25% hits;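 active = inhibition at 20 µM, scaled per plate between control wells, above about 37%, limit read from the data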
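Test system: STEP tyrosine phosphatase / Reagent: OMFP at 25 µM / Doses: 20 µM, 1% DMSO / Read-out: percent inhibition scaled to no-enzyme and uninhibited-enzyme controls, plate-pattern corrected / Detection: FITC-channel fluorescence of OMFP product / Medium: Bis-Tris buffer pH 6.0, 2.5 mM DTT, 0.005% Tween 20 / Schedule: 20 min at room temperature, dark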
SUMO1-SIM PPI – modulators of human SUMO1-mediated protein-protein interactions; P63165; SUMO1 binding to a labelled peptide, TR-FRET, 1 h; inhibition, % at 20 µM; 360,000 compounds, 0.33% hits; AID 602429; in the data active = inhibition above about 37%
Target sequence (P63165 whole entry, looked up): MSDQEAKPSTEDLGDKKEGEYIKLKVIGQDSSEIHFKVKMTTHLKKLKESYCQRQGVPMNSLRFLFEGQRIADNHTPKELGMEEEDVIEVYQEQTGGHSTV
NadD inh – blocks S. aureus nicotinate mononucleotide adenylyltransferase; purified NadD enzyme, colorimetric absorbance read-out; inhibition, % at 20 µM; 360,000 compounds, 0.78% hits; in the data active = inhibition above about 26%
Scp-1 inhibitor – inhibitors of human Scp-1 phosphatase; 340,000 compounds, 0.88% hits; Q9GZU7; AID 493091; inhibition, % at 20 µM; Recombinant Scp1, phosphopeptide, malachite green phosphate absorbance;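 active = inhibition above about 50% at 20 µM, limit read from the data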
Target sequence (Q9GZU7 76-261 limits assumed): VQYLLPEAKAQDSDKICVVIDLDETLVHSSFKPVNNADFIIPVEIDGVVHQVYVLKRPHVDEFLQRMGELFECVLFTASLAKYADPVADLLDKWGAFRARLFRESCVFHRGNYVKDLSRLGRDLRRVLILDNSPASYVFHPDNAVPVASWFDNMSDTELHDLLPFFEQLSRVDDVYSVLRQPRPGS
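assay system = SCP-1 phosphatase catalytic domain, residues 76-261 | buffer or medium = 50 mM Tris acetate pH 5.5, 0.005% Tween-20, 10 mM MgCl2 | incubation = enzyme reaction 45 min at room temperature, colour 5 min, stabilisation 30 min | signal = Phosphate-binding colour reagent, absorbance read at 630 nm | measure = % inhibition at 20 µM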
DNMT1 block – inhibitors of human DNMT1; DNMT1 molecular beacon, Hinp1I cleavage, fluorescence; inhibition (reported as % activation of signal), % at 10 µM; 360,000 compounds, 0.83% hits; in the data active = inhibition above about 50%
LMPTP block – LMPTP (human) inhibition | inhibition, % at 20 µM | 360,000 compounds, 0.22% hits | recombinant LMPTP-A, OMFP fluorogenic substrate, fluorescence intensity | P24666;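 active = compounds that cut the enzyme signal by at least half of the control window in the single-dose screen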
Target sequence (P24666 whole entry, looked up): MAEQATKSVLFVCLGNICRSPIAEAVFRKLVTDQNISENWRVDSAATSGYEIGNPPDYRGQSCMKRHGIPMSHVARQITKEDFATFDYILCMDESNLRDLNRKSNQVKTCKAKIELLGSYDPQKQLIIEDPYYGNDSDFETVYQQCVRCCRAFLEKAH
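Test system: LMPTP-A phosphatase enzyme. Amount: LMPTP-A at 0.625 nM final in the reaction. Reagent: OMFP substrate, 400 µM final. Times: 50 min at room temperature. Signal: endpoint fluorescence intensity from OMFP dephosphorylation. Read-out basis: % inhibition. Benchmarks: no-enzyme and uninhibited controls.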
Scp-1 conf – Scp-1 (human) inhibition, single-dose confirmed | inhibition, % at 20 µM | recombinant SCP-1 catalytic domain, phosphate release, malachite green absorbance | shares compounds with Scp-1 inhibitor | AID 540281 | 2,500 compounds, 61% hits
Scp-1 MG ctr – counter-screen for Scp-1 inhibitors: colorimetric interference. apparent inhibition (interference), % at 20 µM. Colorimetric interference counterscreen, malachite green absorbance 630 nm. AID 540313. 2,500 tested, under 10 active. shares compounds with Scp-1 inhibitor;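 note: compounds added after enzyme reaction finished so only phosphate colour detection is probed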
Scp-1 Tm shift – validation of human Scp-1 inhibitors by thermal shift binding | shares compounds with Scp-1 inhibitor | Recombinant SCP1, Sypro Orange thermal shift Tm | thermal shift relative to vanadate control, % at 40 µM | 1,500 compounds, 25% hits | AID 540329;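 active = substances whose mean melting-temperature shift, as a percentage of the reference inhibitor's shift, reaches about 5.3%, limit read from the data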
Large screens that a line does not name were inactive (follow-up assays come after a bar, where shown); ! = not confirmed by another sample. Hits are enriched below; roughly 2.4% of the tested compounds scored in any of these assays.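 Rule for the calls, unless noted: active = inhibition of at least 30% at 20 µM; inactive = the rest.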

O=C(c1ccc(Cl)cc1)[C@@H]1[C@@H]2C(=O)N(c3cccc4ccccc34)C(=O)[C@@H]2C2c3ccccc3C=NN21 (stereo not given in full)	none
Cc1ccsc1C(=O)N1CCC1(C)C(=O)NS(=O)(=O)c1ccc(C#N)cc1 (stereo not given)	none (no result: Scp-1 inhibitor)
CCOc1ccc(-c2nnc(SCC(=O)N3CCNC3=O)o2)cc1	none
COC(=O)c1ccc(C)c(NC(=O)CSc2sc3c(O)cc(=O)[nH]c3c2C#N)c1	Scp-1 inhibitor 68 | Scp-1 conf 53 | Scp-1 MG ctr inactive | Scp-1 Tm shift 12
COc1cccc(/C=c2\sc3nc(-c4cccs4)nn3c2=O)c1OC	none
COc1ccc([C@@H]2CC(=O)c3c(O)cc(O[C@@H]4O[C@H](CO[C@@H]5O[C@@H](C)[C@H](O)[C@@H](O)[C@H]5O)[C@@H](O)[C@H](O)[C@H]4O)cc3O2)cc1O	Scp-1 inhibitor 62.1 | Scp-1 conf 39.4 | Scp-1 MG ctr inactive | Scp-1 Tm shift inactive
COc1cc(/C=C/c2cc[n+](C)cc2)ccc1OCC(=O)Nc1ccccc1	Scp-1 inhibitor 77 | Scp-1 conf 89 | Scp-1 MG ctr inactive | Scp-1 Tm shift inactive
COc1ccccc1NC(=O)NCCN1CCNC1=O	none | Scp-1 conf inactive | Scp-1 MG ctr inactive
COCCNC(=O)C1(C)CCN(C(=O)c2ccc(OC)c(F)c2)C1 (stereo not given)	none (no result: Scp-1 inhibitor)
O=C(CCCOc1cccc(Br)c1)NC1CCC(O)CC1 (stereo not given)	none
O=C1Nc2ccccc2/C1=N/N=C/c1ccc(-c2ccc([N+](=O)[O-])cc2)o1	Scp-1 inhibitor 75.1 | Scp-1 conf 36.3 | Scp-1 MG ctr inactive | Scp-1 Tm shift 5.6
C[C@H](CO)N1C[C@H](C)[C@@H](CN(C)S(=O)(=O)c2ccccc2)Oc2ccc(NC(=O)C3CC3)cc2C1=O	Scp-1 inhibitor 62 | Scp-1 conf inactive | Scp-1 MG ctr inactive
CC[N+](CC)(CC)CC(=O)Nc1ccc(SC(F)F)cc1	Scp-1 inhibitor 60 | Scp-1 conf inactive | Scp-1 MG ctr inactive
Cc1ccc(NC(=O)CN2CC(C)SC2=NC2CCCCC2)cc1 (stereo not given)	Scp-1 inhibitor 78.7! | Scp-1 conf inactive | Scp-1 MG ctr inactive
CC(/C=C1\SC(=S)N(C(C(=O)O)C(C)C)C1=O)=C\c1ccccc1 (stereo not given)	none
Cc1ccc(C(=O)C2=C(O)C(=O)N(Cc3ccco3)C2c2cccc(Br)c2)o1 (stereo not given)	none
CC1CC(C)CN(S(=O)(=O)CCNC(=O)c2ccc3c(c2)OCO3)C1 (stereo not given)	none
CCN(CCNC(=O)Nc1ccc(Cl)cc1)c1ccccc1	none
CCN(C[C@H]1N[C@@](Cc2ccccc2)(C(=O)OC)[C@H]2C(=O)N(C)C(=O)[C@@H]12)C(=O)COC	Scp-1 inhibitor 50 | Scp-1 conf inactive | Scp-1 MG ctr inactive
O=C(CSc1nc2c(sc3ccccc32)c(=O)n1CCO)NCc1ccco1	Scp-1 inhibitor 73.9 | Scp-1 conf 63.9 | Scp-1 MG ctr inactive | Scp-1 Tm shift inactive
CN(C)c1ccc(/C=N/NC(=O)c2ccc(NC(=O)c3ccccc3)cc2)cc1	none
Cc1ccc(S(=O)(=O)N(CCCc2c(C)nc[nH]c2=O)c2ccccc2)cc1	none
CSc1ccc(CNC(=O)C(C)n2nc(C)c3c(C)n(-c4ccccc4)nc3c2=O)cc1 (stereo not given)	none
Cc1cc(N=NC(=O)c2ccccc2O)c2ccccc2c1O	STEP inh 96.7, Scp-1 inhibitor 95.3 | Scp-1 conf 79.2 | Scp-1 MG ctr inactive | Scp-1 Tm shift 12.0
COc1ccc(C)cc1NC(=O)CCCN1C(=O)CN(C)C1=O	none | Scp-1 conf inactive | Scp-1 MG ctr inactive
Cc1cccn2c(=O)c(/C=C(\C#N)C(=O)NCc3ccco3)c(N3CCOCC3)nc12	none
CCOC(=O)CC1(C)OCC(C[N+]2(C)CCCCC2)O1 (stereo not given)	Scp-1 inhibitor 93.3 | Scp-1 conf 93.1 | Scp-1 MG ctr inactive | Scp-1 Tm shift inactive
O=S1(=O)NC(CC2=CCCCC2)C2CCCCC2O1 (stereo not given)	Scp-1 inhibitor 50.1 | Scp-1 conf inactive | Scp-1 MG ctr inactive
Cn1c(=O)c2nc(-c3ccc(Cl)cc3Cl)oc2c2ccccc21	Scp-1 inhibitor 72.6, LMPTP block 89.4 | Scp-1 conf inactive | Scp-1 MG ctr inactive
C[C@@H]1CN([C@@H](C)CO)C(=O)c2cc(NS(C)(=O)=O)ccc2O[C@@H]1CN(C)Cc1ccc(C(F)(F)F)cc1	Scp-1 inhibitor 58 | Scp-1 conf inactive | Scp-1 MG ctr inactive
CCCCN(CC)Cc1ccc(CNC(=S)Nc2ccc(C)cc2Cl)o1	none
O=[N+]([O-])c1ccc(/C=N/Nc2ncc(-c3ccccc3)cn2)cc1	Scp-1 inhibitor 67.5 | Scp-1 conf inactive | Scp-1 MG ctr inactive
CC(OC(=O)c1cccs1)C(=O)NC1CCCCC1C (stereo not given)	none
COc1ccc(Cl)cc1NC(=O)NCCCl	none
Cc1c(CC(=O)N2CCC(C(=O)O)CC2)c(=O)oc2cc3c(cc12)CCC1(CCCCC1)O3	none
Cc1cc(C)cc(OCCn2nnc3ccccc32)c1	Scp-1 inhibitor 61.5 | Scp-1 conf inactive | Scp-1 MG ctr inactive
CCOC(=O)N1CCC(N2Cc3cccc(C(=O)NCc4ccc5c(c4)OCO5)c3C2=O)CC1	Scp-1 inhibitor 91.6 | Scp-1 conf 65.1 | Scp-1 MG ctr inactive | Scp-1 Tm shift inactive
COc1cccc(C(=O)OCC(=O)NC23CC4CC(CC(C4)C2)C3)c1	none
CCCNC(=O)C1(C)CCCN(C(=O)c2cccc(C(F)(F)F)c2)C1 (stereo not given)	none (no result: Scp-1 inhibitor)
COc1cc2c(cc1NC(=O)Nc1ccc(C)cc1)oc1ccccc12	none
CC(C)(C)c1ccc2c(c1)OC(C(=O)N/N=C/c1ccc([N+](=O)[O-])o1)CO2 (stereo not given)	Scp-1 inhibitor 108 | Scp-1 conf 64 | Scp-1 MG ctr inactive | Scp-1 Tm shift inactive
COc1ccc(Cl)cc1NC(=O)NCCN1CCNC1=O	none | Scp-1 conf inactive | Scp-1 MG ctr inactive
COC(=O)/C=C/c1ccccc1S(=O)(=O)N(Cc1ccccc1)Cc1ccco1	Scp-1 inhibitor 72.7 | Scp-1 conf inactive | Scp-1 MG ctr inactive
O=C1NC[C@H](Cc2ccc(O)cc2)N(C[C@@H]2CCCN2C[C@H](Cc2ccccc2)N2C[C@H](Cc3ccc(O)cc3)N(CCc3ccccc3)C(=O)C2=O)C1=O	none (no result: STEP inh, Scp-1 inhibitor, DNMT1 block)
Cc1ccsc1/C=N/NC(=O)c1c[nH]c2ccccc12	Scp-1 inhibitor 69 | Scp-1 conf inactive | Scp-1 MG ctr inactive
C[C@H](CO)N1C[C@H](C)[C@@H](CN(C)S(=O)(=O)c2ccc(F)cc2)Oc2ccc(NC(=O)Nc3ccc4c(c3)OCO4)cc2C1=O	Scp-1 inhibitor 53 | Scp-1 conf inactive | Scp-1 MG ctr inactive
